Measured values: paper PMC7138392 (Industrial Crops and Products, 2019)

Assay: Cytotoxicity in MDCK cells
Format: cell-based, Canine
Conditions: dog
Outline: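 MDCK cells (1 × 10^5/well) grown 24 h at 37 °C, 5% CO2, then washed twice with PBS pH 7.20. Exposed to test compound at 100 to 3.12 μM in p-MEM for 72 h at 37 °C, 5% CO2. Fixed, stained with 0.40% crystal violet in methanol, A490 read. Viability expressed relative to untreated cell control; CC50 by regression. Triplicate.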

With `CCC(CC)O[C@@H]1C=C(C(=O)O)C[C@H](N)[C@H]1NC(C)=O` [OC, Oseltamivir carboxylate] as the molecule, how does the CC50 at 72 h read?
The CC50 at 72 h was greater than 100 µM.
